In PubChem BioAssay AID504382 (The Scripps Research Institute Molecular Screening Center, 2011):
About 460 (18%) of roughly 2,500 compounds were called active. These entries were drawn from the full list. A number with no mark means an inactive call.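 How the source made its calls: active means mean activation above a cutoff of low control average plus 3 SD from the earlier screen (cut at about 12% in these data); inactive means the rest.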

assay: compound fluorescence interference without thin filaments, confirmation, artefact control for cardiac RTF calcium sensitizer project, biochemical (AID 504382); details: IANBD fluorescence interference counterscreen, buffer, EC20 Ca2+; at 7.2 µM; active compounds read high
How it was run: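 Doses – one dose of 7.2 µM, 0.7% DMSO · Buffer or medium – MOPS/KCl/MgCl2/EGTA/NTA/DTT buffer, pH 7.2 · Probe or stimulus – Ca2+ fixed at EC20, 0.472 mM · Measured by – fluorescence intensity, excitation 480 nm, emission 540 nm · Read-out – fluorescence interference versus control range · Timing – 15 min compound exposure at 25 °C · Replication – triplicate wells per compound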

Compound	fluorescence artifact activation
CC1(C)OC(c2ccccc2)=C/C(=C/C=C2C(=O)NC(=O)NC2=O)O1	0.3%
Cc1cc(C)c(Cn2c(C(=O)O)c(C=O)c3ccccc32)c(C)c1	0.05%
CCN(CC)c1ccc(C=C2C(=O)N(C)C(=S)N(C)C2=O)o1	-0.01%
CC1=NCCc2c1[nH]c1cc(O)ccc21	0.1%
Cc1cc(N(CCCl)CCCl)ccc1C=Cc1ccncn1	3.44%
Cc1cccc(N2C(=O)/C(=C/c3ccc(N4CCN(C)CC4)o3)C(=O)NC2=S)c1C	0.2%
Nc1c(C(=O)NCC2CCCO2)c2nc3ccccc3nc2n1Cc1ccco1 (stereo not given)	732% (active)
C=CCN1C(=O)/C(=C/c2ccc(N3CCOCC3)o2)C(=O)NC1=S	5.89%
O=c1[nH]c(=O)n(C2CCCCC2)c(O)c1/C=C/C=Nc1ccccc1	0.28%
COc1ccc(N2C(=O)NC(=O)/C(=C\c3cn(C)c4ccccc34)C2=O)cc1	-0.05%
O=C(O)C1=CC2c3ccccc3C1c1ccccc12	0.01%
Cc1cc(C=C(C#N)C#N)ccc1N1CCCC1	0.79%
O=c1[nH]c(=O)n(Cc2ccc(F)cc2)c(O)c1/C=N/Nc1ccccc1	6.04%
O=Cc1c(C(=O)O)n(Cc2ccc(Cl)cc2)c2ccccc12	0.14%
CC(C)c1ccc(N2C(=O)NC(=O)/C(=C/C=C/c3ccco3)C2=O)cc1	-0.06%
Nc1c2c(nc3ccccc13)CCN(Cc1ccccc1)C2	26.4% (active)
CCCc1cc(=O)oc2cc(OCC(=O)N3C[C@H]4C[C@@H](C3)c3cccc(=O)n3C4)ccc12	36.4% (active)
COc1ccc(CC(=O)N2CCN(C)CC2)cc1OC	0.89%
CN1CCN(Cc2cn(C)c3ccccc23)CC1CCO (stereo not given)	10.6%
O=c1[nH]c(O)c(C=Nc2ccccc2Oc2ccccc2)c(=O)[nH]1	0.37%
Cc1cccc(-n2c(O)c(/C=C/C=Nc3ccccc3)c(=O)[nH]c2=O)c1	59.9% (active)
Cc1ccccc1N1C(=O)NC(=O)/C(=C\c2cc(Br)c(N3CCOCC3)o2)C1=O	-0.03%
CCOCCCNC(=O)C1c2cc(OC)c(OC)cc2C(=O)N2CCCCC12 (stereo not given)	0.42%
O=C1NC(=O)N(Cc2ccccc2)C(=O)/C1=C\N1CCCc2ccccc21	2.74%
CN1C(=O)C(=Cc2ccc(N3CCOCC3)o2)C(=O)N(C)C1=O	16.2% (active)
